Laboratory results published in ChEMBL document CHEMBL4513216, “Probing the Open Global Health Chemical Diversity Library for Multistage-Active Starting Points for Next-Generation Antimalarials” (ACS Infect Dis, 2020).

Assay: Toxicity liver stage against HepG2, at 10uM
Assay type: cell-based
Design: test concentration 10 uM, cell line HepG2-A16-CD81EGFP
Settings: human, HepG2-A16-CD81EGFP cells; read-out: INHIBITION
Method in brief: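 Uninfected HepG2-A16-CD81EGFP cells, 3 × 10^3 per well, 1536-well, plated on prespotted compound at 10 μM final, parasite-free screening media added to match infected plates; puromycin 10 μM positive, DMSO 0.5% negative; run in parallel with 48 h PbLuc assay at 37 °C, 5% CO2; viability by CellTiter-Glo luminescence, normalized to controls.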
Compound `CC(C)=CCN1CCN(Cc2cc(C)c(O)c(C)c2)CC1CCO` (stereo not drawn) has a cytotoxicity at 10 µM of -7.44%.
For `Cc1nc2ccccn2c1CN1C[C@@H](CN(C)CCO)[C@@H](CO)C1`, the cytotoxicity at 10 µM was -11.4%.
Compound `O=C(CSC1=NS(=O)(=O)c2cc(F)ccc2N1)c1ccccc1` has a cytotoxicity at 10 µM of -10.7%.
For `O=C(NC1CCCC1)N1CCCCC1c1nc(C2CC2)no1` (stereo not drawn), the cytotoxicity at 10 µM was -9.52%.
Work on `CCCc1ccc(S(=O)(=O)NC(=O)CCc2cscn2)cc1` yielded a cytotoxicity at 10 µM of 1.12%.
For `Cc1nc(CN(C)C2CCN(Cc3nc4ccccc4n3C)C2)no1` (stereo not drawn), the cytotoxicity at 10 µM was -9.26%.
In the case of `c1cncc(CN2CC[C@@H]3O[C@H](COCCN4CCCC4)CC[C@@H]32)c1`, the cytotoxicity at 10 µM is reported as -156%.
`c1cncc(CN2CCCC(Nc3ncnc4c3CCNCC4)C2)c1` (stereo not drawn) showed a cytotoxicity at 10 µM of 4.42%.
For `Cc1ccc(NC(=O)N(CCO)CCO)c(OCc2ccccc2)c1`, the cytotoxicity at 10 µM was 18.4%.
In the case of `Cc1ncc(CN2CCC(n3cc(-c4ccc(F)cc4)nn3)CC2)cn1`, the cytotoxicity at 10 µM is reported as 5.48%.
Compound `O=c1[nH]c2c(c(=O)n1C1CCCCC1)CCC2NCc1ccccc1` (stereo not drawn) has a cytotoxicity at 10 µM of -5.43%.
With `C[C@@H](N)C(=O)N1CC2(CCNCC2)c2cc(Cl)ccc21` the cytotoxicity at 10 µM was -2.42%.
For `Cc1nc(C)c(C(=O)N2CCCC(n3ccnc3C)C2)s1` (stereo not drawn), the cytotoxicity at 10 µM was -5.19%.
`Cc1nc(C(=O)N2CCCC2c2c(C)nn(C)c2C)ccc1C#N` (stereo not drawn) showed a cytotoxicity at 10 µM of -6.16%.
For `CC(=O)N[C@@H]1CN(Cc2nc3ccccc3[nH]2)C[C@H]1c1ccc(C)o1`, the cytotoxicity at 10 µM was 2.75%.
In the case of `Cc1nc(C(=O)N2CC[C@@]3(C[C@@H](NS(C)(=O)=O)CCO3)C2)cs1`, the cytotoxicity at 10 µM is reported as -66%.
With `CS(=O)(=O)N1CCCC12CCCN(C(=O)c1cc(F)cc(F)c1)C2` (stereo not drawn) the cytotoxicity at 10 µM was -140%.
Work on `COc1cccc(C(=O)NS(=O)(=O)c2cc(Cl)sc2Cl)c1OC(F)F` yielded a cytotoxicity at 10 µM of -0.268%.
Compound `CN(C)c1nc2c(c(=O)[nH]1)CCN(C(=O)C1CCCO1)C2` (stereo not drawn) has a cytotoxicity at 10 µM of -43.3%.
In the case of `NC(=O)CN1CCC(NC(=O)N2CCCC2c2ccncc2)CC1` (stereo not drawn), the cytotoxicity at 10 µM is reported as 10.5%.
Compound `Cc1ccc(N2C[C@H](O)[C@@H](N3CCN(c4ccccn4)CC3)C2)nn1` has a cytotoxicity at 10 µM of -0.442%.
With `O=C(c1ccco1)N1CC[C@@H]2O[C@@H](COCC3CCOCC3)CC[C@@H]21` the cytotoxicity at 10 µM was 1.95%.
Work on `CCc1cnc(N2C[C@H]3CCCC(N(C)Cc4ccccn4)[C@H]3C2)nc1` (stereo partly drawn) yielded a cytotoxicity at 10 µM of -114%.
Work on `CCn1cnnc1CNC(=O)N1CCN(CCc2ccccc2)CC1` yielded a cytotoxicity at 10 µM of -8.14%.
For `c1cc(CN2CCOCC3(CCNCC3)C2)ccn1`, the cytotoxicity at 10 µM was -71%.
`CC(C)Cn1c2c(ccc1=O)CC(N)CC2` (stereo not drawn) showed a cytotoxicity at 10 µM of 8.03%.
Compound `CC(C)c1ccc(CNC(C)c2ccc(S(=O)(=O)N(C)C)cc2)cc1` (stereo not drawn) has a cytotoxicity at 10 µM of 32.6%.
`COc1ccc(C2CN(c3nc(C)cc(C)n3)CCN2C(C)=O)cc1` (stereo not drawn) gave a cytotoxicity at 10 µM of 2.06%.
With `O=C(NC1CCCCC1)c1cc(Br)cnc1N1CCCCC1` the cytotoxicity at 10 µM was 2.22%.
`CC(NC(=O)c1ccoc1)C(=O)N(C)Cc1cccc(C(F)(F)F)c1` (stereo not drawn) gave a cytotoxicity at 10 µM of -13.6%.
For `CCc1ccc(C(NC(=O)CN(C)S(C)(=O)=O)C(C)(C)C)o1` (stereo not drawn), the cytotoxicity at 10 µM was -1.76%.
With `Cn1cc(CNc2ccc(F)c(N3CCCS3(=O)=O)c2)cn1` the cytotoxicity at 10 µM was -12.8%.
`O=C1NC(c2ccccc2)=N[C@@]12CC[C@@H]1CN(Cc3cccnc3)C[C@@H]12` gave a cytotoxicity at 10 µM of 6.8%.
With `CCN(CCCNc1ncnc2cc(F)c(F)cc12)S(C)(=O)=O` the cytotoxicity at 10 µM was 37.7%.
For `Cn1ncc2c1CN(Cc1ccc(F)cc1)CC2COCC1CC1` (stereo not drawn), the cytotoxicity at 10 µM was 9.55%.
`CC(=O)N1CCCC2(CCN(Cc3ccc(Cl)c(F)c3)C2)C1` (stereo not drawn) showed a cytotoxicity at 10 µM of 9.58%.
Compound `COc1ccc(CN2CC[C@H]3[C@H]2CCN3C(=O)c2cnn(C)c2)cc1` has a cytotoxicity at 10 µM of 7.9%.
In the case of `O=C1NCC2(CCCN(C(=O)c3csc(-c4cccs4)n3)C2)O1` (stereo not drawn), the cytotoxicity at 10 µM is reported as 0.55%.
Work on `COc1cccc2sc(N(C)CC(=O)NCc3nc(C)no3)nc12` yielded a cytotoxicity at 10 µM of -1.53%.
For `CC(C)CSCCN1CCN(S(C)(=O)=O)CC1`, the cytotoxicity at 10 µM was -3.66%.
With `O=C1CCCN1Cc1ncn2c1CN(Cc1cccs1)CCC2` the cytotoxicity at 10 µM was -84.1%.
Compound `CN(C)CCCn1ccnc1C1CCCN(c2cc(N)ncn2)C1` (stereo not drawn) has a cytotoxicity at 10 µM of -2.1%.
`Cc1cc(C(N)=O)nc(C2(C)CCCN2Cc2cnn(C)c2C)n1` (stereo not drawn) showed a cytotoxicity at 10 µM of -20.6%.
